Legend:
healthy volunteers = assay: first-in-human adverse event monitoring in healthy volunteers; type: in vivo
Summary of the method: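 Participants were aged 56–75 (four male, four female). Tracer was given as an i.v. bolus (1–2 min) via a cephalic-vein catheter, supine, before 94 min of PET-MR over three sessions ending at 214 min. Adverse events were watched for continuously during scans, breaks and afterwards. Vital signs and ECG were taken ~60 min post-imaging, then physician/nurse review before discharge and off-site follow-up at 24–48 h. Later events were self-reported.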

[1] = HPLC stability determination of final drug product; type: physicochemical; settings: ambient temperature, shielded container
Summary of the method: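 Final product was formulated at 44–463 MBq/mL in USP ethanol (1 mL)/0.5 mg ascorbic acid in 0.9 % sodium chloride, sterile filtered and sealed in a glass vial. It was held at ambient temperature in a shielded container and checked by HPLC after end-of-synthesis. Release QC covered HPLC radiochemical purity (≥90 %), pH 4.5–7.5, endotoxin, GC residual solvents, sterility and filter integrity.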

COC(=O)[C@@H](N)CC(=O)Nc1ccc2c(c1)Cc1cc([18F])ccc1-2 [[^18F]RP-115, methyl N^4-(7-[^18F]fluoro-9H-fluoren-2-yl)asparaginate]
adverse events / pharmacological effects (healthy volunteers; 70.3–355 MBq i.v. bolus, n=8, ≤48 h and up to 1 year): no adverse events (AE) or clinically detectable pharmacological effects
tolerability (healthy volunteers; 70.3–355 MBq i.v., n=8, PET-MR scanning protocol): well tolerated
expiration time after end-of-synthesis (EOS) [1]: 4 h
